Inhibition in vivo data for 35 molecules are collected here from ChEMBL document CHEMBL3272230, “Hypoglycemic alpha-cycloalkylphenylmehtyl, furanalkyl, and thiophenealkyl lactamimides” (1976).

By inhibition in vivo is commonly meant the relative decrease from the control value, in per cent.

What all share (type): functional
The test system of assay [1] is Rattus norvegicus. In words: Hypoglycemic activity in fasted glucose primed Sprague-Dawley rat assessed as plasma glucose level at 100 mg/kg administered via oral gavage measured after 2 hrs by glucose-oxidase method relative to control. A digest of the protocol:
(§1)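 Young male Sprague-Dawley rats, 105-115 g, fasted overnight. Glucose 1 g/kg given subcutaneously, then test compound immediately by gavage. Blood taken 2 h later and plasma glucose measured by glucose oxidase. Six treated rats per group against six glucose-primed controls given vehicle only by gavage. Result expressed as % reduction versus control; values over 20% significant at p ≤ 0.05.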

Assay [2] relates to Rattus norvegicus. In words: Hypoglycemic activity in fasted glucose primed Sprague-Dawley rat assessed as plasma glucose level at 12.5 mg/kg administered via oral gavage measured after 2 hrs by glucose-oxidase method relative to control. A digest of the protocol:
as §1

The test system of assay [3] is Rattus norvegicus. In words: Hypoglycemic activity in fasted glucose primed Sprague-Dawley rat assessed as plasma glucose level at 50 mg/kg administered via oral gavage measured after 2 hrs by glucose-oxidase method relative to control. An outline of the steps:
as §1

Assay [4] has as its system Rattus norvegicus. In words: Hypoglycemic activity in fasted glucose primed Sprague-Dawley rat assessed as plasma glucose level at 25 mg/kg administered via oral gavage measured after 2 hrs by glucose-oxidase method relative to control. An outline of the steps: as §1
The test system of assay [5] is Rattus norvegicus. The experiment in a line: Hypoglycemic activity in fasted glucose primed Sprague-Dawley rat assessed as plasma glucose level at 200 mg/kg administered via oral gavage measured after 2 hrs by glucose-oxidase method relative to control. An outline of the steps: as §1
For assay [6], the system named is Rattus norvegicus. The experiment in a line: Hypoglycemic activity in fasted glucose primed Sprague-Dawley rat assessed as plasma glucose level at 6 mg/kg administered via oral gavage measured after 2 hrs by glucose-oxidase method relative to control.

Take `c1csc(C(/N=C2\CCCCCCN2)C2CC2)c1` (stereo unspecified): the inhibition in vivo at 100 mg/kg in the assay on Rattus norvegicus [1] is 50%. Moreover, the inhibition in vivo at 12.5 mg/kg in the assay on Rattus norvegicus [2] was determined as 17%.
Regarding `c1ccc(C(/N=C2\CCCCCN2)C2CCCC2)cc1` (stereo unspecified), the inhibition in vivo at 100 mg/kg in the assay on Rattus norvegicus [1] amounted to 46%. The inhibition in vivo at 12.5 mg/kg in the assay on Rattus norvegicus [2] came out at 12%.
Regarding `COc1ccc(C(/N=C2\CCCCCN2)C2CC2)cc1` (stereo unspecified), the inhibition in vivo at 100 mg/kg in the assay with Rattus norvegicus [1] was 40%. Also, the inhibition in vivo at 12.5 mg/kg with Rattus norvegicus [2] worked out at 1%.
On to `COc1ccc(C(/N=C2\CCC(C(C)(C)C)CCN2)C2CC2)cc1` (stereo unspecified), for which the inhibition in vivo at 100 mg/kg in the assay on Rattus norvegicus [1] worked out at 17%.
`c1ccc(C(/N=C2\CCCCN2)C2CC2)cc1` (stereo unspecified): in the assay with Rattus norvegicus [1], the inhibition in vivo at 100 mg/kg was determined as 36%. Moreover, in the assay on Rattus norvegicus [3], the inhibition in vivo at 50 mg/kg is 33%. In addition, the inhibition in vivo at 25 mg/kg with Rattus norvegicus [4] turned out to be 23%. The inhibition in vivo at 12.5 mg/kg in the assay on Rattus norvegicus [2] came out at 1%.
Turning to `c1ccc(C(/N=C2\CCCCCN2)C2CC2)cc1` (stereo unspecified), in the assay with Rattus norvegicus [1], the inhibition in vivo at 100 mg/kg came to 51%. Moreover, the inhibition in vivo at 50 mg/kg in the assay with Rattus norvegicus [3] turned out to be 41%. In addition, the inhibition in vivo at 25 mg/kg in the assay on Rattus norvegicus [4] turned out to be 18%. In the assay with Rattus norvegicus [2], the inhibition in vivo at 12.5 mg/kg worked out at 5%.
The matching figures for `c1ccc(C(/N=C2\CCCCCCN2)C2CC2)cc1` (stereo unspecified): 58%, 46%, 26% and 0%.
The corresponding values for `Cc1ccc(C(/N=C2\CCCCCN2)C2CC2)c(C)c1` (stereo unspecified) are 56%, 43%, 29% and 14%.
The corresponding values for `Cc1ccc(C(/N=C2\CCCCCCCN2)C2CC2)c(C)c1` (stereo unspecified) are 61%, 47%, 37% and 17%.
For `c1ccc2c(C(/N=C3\CCCCCN3)C3CC3)cccc2c1` (stereo unspecified), the inhibition in vivo at 100 mg/kg in the assay with Rattus norvegicus [1] stood at 21%.
Regarding `c1ccc(C(/N=C2\CCCCCN2)C2CCC2)cc1` (stereo unspecified), the inhibition in vivo at 100 mg/kg in the assay with Rattus norvegicus [1] turned out to be 44%. Moreover, the inhibition in vivo at 12.5 mg/kg with Rattus norvegicus [2] was 14%.
As for `c1ccc(C(/N=C2\CCCCCN2)C2CCCCC2)cc1` (stereo unspecified), in the assay on Rattus norvegicus [1], the inhibition in vivo at 100 mg/kg stood at 0%.
For the molecule `c1ccc(C(/N=C2\CCCCCN2)C2CCCCCC2)cc1` (stereo unspecified), the inhibition in vivo at 100 mg/kg with Rattus norvegicus [1] is 6%.
For `c1coc(C/N=C2\CCCCCN2)c1`, in the assay with Rattus norvegicus [1], the inhibition in vivo at 100 mg/kg came to 0%. Moreover, in the assay on Rattus norvegicus [5], the inhibition in vivo at 200 mg/kg came out at 0%.
Consider `CC(Cc1cccs1)/N=C1\CCCCCN1` (stereo unspecified), for which the inhibition in vivo at 100 mg/kg in the assay with Rattus norvegicus [1] worked out at 41%. For the same molecule, the inhibition in vivo at 12.5 mg/kg with Rattus norvegicus [2] stood at 0%.
`CCC(Cc1cccs1)/N=C1\CCCN1` (stereo unspecified): the inhibition in vivo at 100 mg/kg in the assay with Rattus norvegicus [1] came out at 35%.
In the case of `CCC(Cc1cccs1)/N=C1\CCCCN1` (stereo unspecified), the inhibition in vivo at 100 mg/kg in the assay on Rattus norvegicus [1] was 42%. For the same molecule, the inhibition in vivo at 12.5 mg/kg in the assay with Rattus norvegicus [2] was 9%.
The matching figures for `CCC(Cc1cccs1)/N=C1\CCCCCN1` (stereo unspecified): 54% and 10%.
In the case of `CCC(Cc1cccs1)/N=C1\CCCCCCN1` (stereo unspecified), the inhibition in vivo at 100 mg/kg in the assay with Rattus norvegicus [1] was 44%.
On to `CCC(Cc1cccs1)/N=C1\CCCCCCCN1` (stereo unspecified), for which, in the assay with Rattus norvegicus [1], the inhibition in vivo at 100 mg/kg was 68%. The inhibition in vivo at 12.5 mg/kg in the assay on Rattus norvegicus [2] was determined as 31%.
Consider `CCC(Cc1cccs1)/N=C1\CCC(C(C)(C)C)CCN1` (stereo unspecified), for which the inhibition in vivo at 100 mg/kg in the assay on Rattus norvegicus [1] worked out at 32%.
Turning to `CC(/N=C1\CCCCCN1)C(C)c1cccs1` (stereo unspecified), the inhibition in vivo at 100 mg/kg with Rattus norvegicus [1] came out at 46%. For the same molecule, in the assay with Rattus norvegicus [2], the inhibition in vivo at 12.5 mg/kg was determined as 0%.
For `C=CCC(Cc1cccs1)/N=C1\CCCCCN1` (stereo unspecified), in the assay on Rattus norvegicus [1], the inhibition in vivo at 100 mg/kg came out at 65%. For the same molecule, the inhibition in vivo at 50 mg/kg in the assay on Rattus norvegicus [3] came to 49%. Also, the inhibition in vivo at 12.5 mg/kg in the assay on Rattus norvegicus [2] was determined as 14%.
On to `c1csc(C(/N=C2\CCCCN2)C2CC2)c1` (stereo unspecified), for which the inhibition in vivo at 100 mg/kg with Rattus norvegicus [1] was 28%.
For `c1csc(C(/N=C2\CCCCCN2)C2CC2)c1` (stereo unspecified), the inhibition in vivo at 100 mg/kg with Rattus norvegicus [1] came to 44%. The inhibition in vivo at 12.5 mg/kg with Rattus norvegicus [2] stood at 33%.
As to `c1ccc(C(/N=C2\CCCCN2)c2ccco2)cc1` (stereo unspecified), the inhibition in vivo at 100 mg/kg with Rattus norvegicus [1] is 27%. Further, the inhibition in vivo at 50 mg/kg with Rattus norvegicus [3] came to 28%. The inhibition in vivo at 25 mg/kg in the assay on Rattus norvegicus [4] is 10%. Also, in the assay on Rattus norvegicus [2], the inhibition in vivo at 12.5 mg/kg came to 13%.
For the molecule `c1ccc(C(/N=C2\CCCCCN2)c2ccco2)cc1` (stereo unspecified), the inhibition in vivo at 100 mg/kg with Rattus norvegicus [1] was determined as 52%. Further, the inhibition in vivo at 50 mg/kg with Rattus norvegicus [3] is 37%. The inhibition in vivo at 25 mg/kg in the assay with Rattus norvegicus [4] is 34%. Also, the inhibition in vivo at 12.5 mg/kg in the assay on Rattus norvegicus [2] was found to be 5%.
As for `c1ccc(C(/N=C2\CCCCCCN2)c2ccco2)cc1` (stereo unspecified), in the assay with Rattus norvegicus [1], the inhibition in vivo at 100 mg/kg was 61%. Also, in the assay with Rattus norvegicus [3], the inhibition in vivo at 50 mg/kg is 42%. For the same molecule, in the assay with Rattus norvegicus [4], the inhibition in vivo at 25 mg/kg amounted to 29%. In addition, the inhibition in vivo at 12.5 mg/kg with Rattus norvegicus [2] worked out at 22%.
As to `c1ccc(C(/N=C2\CCCCN2)c2cccs2)cc1` (stereo unspecified), the inhibition in vivo at 100 mg/kg in the assay on Rattus norvegicus [1] came to 32%. Also, the inhibition in vivo at 25 mg/kg in the assay with Rattus norvegicus [4] was determined as 31%. The inhibition in vivo at 12.5 mg/kg in the assay on Rattus norvegicus [2] amounted to 13%.
Take `c1ccc(C(/N=C2\CCCCCN2)c2cccs2)cc1` (stereo unspecified): in the assay with Rattus norvegicus [1], the inhibition in vivo at 100 mg/kg came out at 50%. Moreover, the inhibition in vivo at 50 mg/kg in the assay on Rattus norvegicus [3] was found to be 46%. In the assay with Rattus norvegicus [4], the inhibition in vivo at 25 mg/kg is 36%. Moreover, in the assay on Rattus norvegicus [2], the inhibition in vivo at 12.5 mg/kg turned out to be 23%.
The corresponding values for `c1ccc(C(/N=C2\CCCCCCN2)c2cccs2)cc1` (stereo unspecified) are 41%, 37%, 37% and 29%.
In the case of `c1ccc(C(/N=C2\CCCCCCCCCCCN2)c2cccs2)cc1` (stereo unspecified), the inhibition in vivo at 100 mg/kg with Rattus norvegicus [1] was found to be 4%.
Regarding `C1CCN/C(=N/[C@@H]2CCC[C@@H]2C2CCCCC2)CC1`, the inhibition in vivo at 100 mg/kg in the assay with Rattus norvegicus [1] amounted to 53%. Besides, the inhibition in vivo at 6 mg/kg in the assay on Rattus norvegicus [6] worked out at 13%. The inhibition in vivo at 50 mg/kg with Rattus norvegicus [3] turned out to be 49%. In addition, in the assay on Rattus norvegicus [4], the inhibition in vivo at 25 mg/kg came to 42%. The inhibition in vivo at 12.5 mg/kg in the assay on Rattus norvegicus [2] came to 33%.
With `c1ccc(C(/N=C2\CCCCN2)c2ccccc2)cc1`, the inhibition in vivo at 100 mg/kg in the assay on Rattus norvegicus [1] was found to be 46%. The inhibition in vivo at 6 mg/kg with Rattus norvegicus [6] stood at 12%. Further, in the assay on Rattus norvegicus [3], the inhibition in vivo at 50 mg/kg was found to be 52%. For the same molecule, the inhibition in vivo at 25 mg/kg in the assay with Rattus norvegicus [4] was found to be 42%. Besides, in the assay with Rattus norvegicus [2], the inhibition in vivo at 12.5 mg/kg is 41%.
In the case of `CCCCNC(=O)NS(=O)(=O)c1ccc(C)cc1` [TOLBUTAMIDE], the inhibition in vivo at 100 mg/kg in the assay with Rattus norvegicus [1] was determined as 41%. For the same molecule, the inhibition in vivo at 50 mg/kg with Rattus norvegicus [3] worked out at 43%. Moreover, the inhibition in vivo at 25 mg/kg in the assay on Rattus norvegicus [4] is 29%. Besides, the inhibition in vivo at 12.5 mg/kg in the assay with Rattus norvegicus [2] came out at 16%.
